The list is not random: actives were taken first. Their share in the collection is about 2.6%.
MDM2 E3 inh – Mdm2 E3 ligase (human) inhibition; Q00987; cell-based MDM2 ubiquitination luciferase reporter, 2 h; 0 = plate control, 100 = twice control, blank-subtracted; signal enhancement, % at 5 µM; 210,000 compounds, 0.11% hits;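 active = signal enhancement of 30% or more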;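 note: luminescence tracks abundance of the self-degrading MDM2-luciferase fusion protein; higher signal means inhibition of MDM2 E3 ligase activity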
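Assay system: stable mammalian line carrying autodegrading MDM2–luciferase fusion reporter; amount: 2000 cells seeded into each well; buffer or medium: DMEM; benchmarks: plate control and blank wells; signal: luciferase luminescence; timing: 2 h compound exposure at 37 °C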
HSV replic up – increases HSV replication in cells | 220,000 compounds, 0.005% hits | maximum fold increase | HSV replication augmentation in cells, fold increase; in the data active = maximum fold increase above about 1.5; tested in PC3 cells
HSF1 activator – increases HSF-1 driven luciferase reporter signal; NIH3T3-HGL HSF-1 luciferase reporter, MG132, 8 h; 100% = twice DMSO control signal; activation, % at 9 µM; 300,000 compounds, 1.7% hits; AID 504408;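 active = mean replicate activation of at least 50% with a set share of replicates each reaching 50%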;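 note: 0% = median of the neutral control wells and 100% = twice that signal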
Hsp70 act – switches on Hsp70 transcription; activation, % at 10 µM; HeLa Hsp70 promoter luciferase reporter, luminescence; scaled: vehicle 0, proteasome-inhibitor control 100%; 200,000 compounds, 0.04% hits;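 active = activation above the mean across all tested compounds plus 3 SD, cutoff set per campaign, cut at about 5.5% in these data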;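 note: 100% = MG132 at 30 µM as the positive control and 0% = DMSO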
HSF1 inhib – HSF1 inhibition | NIH3T3-HGL HSE-luciferase, MG132-induced, luminescence 8 h; stronger effect = lower value | activity change, negative = inhibition, % at 7.5 µM (by protocol) | 300,000 compounds, 0.77% hits | AID 2098;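 active = more than half of replicate wells show activity change below -50%, luminescence cut by over half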;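 note: luciferase reports HSF-1 transcriptional activity via heat shock element; 0% = median of DMSO wells and -100% = zero luminescence signal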
Rad51 HR inh – Rad51 (human) homologous recombination inhibition. Q06609. hRad51 DNA strand exchange, fluorescence dequenching. inhibition, % at 10 µM. 200,000 compounds, 0.085% hits;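 active = inhibition above 40% at the single screening dose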;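 note: 0% = DMSO control wells and 100% = blanks with heterologous ssDNA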
Target sequence (Q06609 whole entry, looked up): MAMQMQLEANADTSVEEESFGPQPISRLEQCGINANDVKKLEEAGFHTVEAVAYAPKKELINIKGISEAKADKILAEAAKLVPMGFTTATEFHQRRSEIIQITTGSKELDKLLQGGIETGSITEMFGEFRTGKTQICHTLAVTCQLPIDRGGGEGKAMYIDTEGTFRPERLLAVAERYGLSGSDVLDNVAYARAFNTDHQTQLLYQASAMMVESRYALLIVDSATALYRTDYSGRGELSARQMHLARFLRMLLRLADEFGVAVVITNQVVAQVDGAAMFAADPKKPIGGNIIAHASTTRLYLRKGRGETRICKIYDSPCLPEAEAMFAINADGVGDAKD
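Material: Human Rad51 nucleoprotein filaments preassembled on unlabelled ssDNA | Also added: Labelled 47-mer dsDNA for strand exchange | Dosing: Single dose, 10 µM final compound | Schedule: 30-min compound preincubation and 15-min exchange, both room temperature | Technique: Fluorescence dequenching at 485/520 nm | Measure: Percent inhibition relative to plate controls and blanks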
* hit, by the source's call; i = inactive; x = no result given.

SMILES | MDM2 E3 inh | HSV replic up | HSF1 activator | Hsp70 act | HSF1 inhib | Rad51 HR inh
CC(C(=O)NN=C(c1ccccc1)c1ccccc1)N1CCCC1 (stereo not drawn) | -9.6 | i | 55.0* | -0.3 | 17.2 | 5.4
O=C(NC(=S)Nc1ncccn1)c1ccc(Cl)cc1Cl | -4.1 | i | 64.3* | 0.5 | 22.0 | 10.4
COC(=O)c1ccc(NCCC(=O)O)cc1 | 8.8 | i | -6.8 | -0.5 | -5.1 | 4.7
CCOc1ccc2nc(C)cc(Nc3cccc([N+](=O)[O-])c3)c2c1 | -16.3 | i | 27.4 | -0.4 | 7.4 | 6.8
Cc1cc(SCC(=O)N/N=C/c2ccc(O)c(O)c2)nc2ccccc12 | x | x | 4.5 | x | 3.2 | x
CCN(CC)S(=O)(=O)c1ccc(S(=O)(=O)N(CC(=O)Nc2ccccc2)CC2CCCO2)cc1 (stereo not drawn) | x | i | 4.9 | 0.3 | 7.7 | -6.2
CCOC(=O)COc1ccc2ccccc2c1/C=C/[N+](=O)[O-] | -48.8 | i | 176.6* | 0.6 | 138.9 | 5.4
CCOC(=O)C1(C(=O)OCC)CC1c1ccccc1 (stereo not drawn) | -7.7 | i | -2.2 | 0.2 | 8.7 | 57.8*
COc1ccc(NC(=O)c2cccc(S(=O)(=O)N3CCCCCC3)c2)cc1 | x | x | 5.4 | x | -4.1 | x
Cc1cccc(C(=O)N2CC(=O)Nc3ccc(F)cc3C2c2ccc(F)cc2)c1 (stereo not drawn) | x | x | 0.1 | x | -3.7 | x
O=C(NC1CCSc2ccccc21)c1ccccc1Cl (stereo not drawn) | x | x | 68.0* | x | 40.1 | x
O=C(COC(=O)c1ccccc1C(=O)c1ccc(Cl)c([N+](=O)[O-])c1)NC1CCCCCC1 | 32.9* | i | -0.4 | 0.3 | -3.1 | 5.1
CCN(C(=O)c1cc2c(=O)[nH]c3ccc(C)cc3c2s1)c1ccccc1F | -7.5 | i | 57.9* | x | 11.2 | 14.0
OCC1CCCN(C(=S)Nc2ccc(OC(F)F)cc2)C1 (stereo not drawn) | -16.2 | i | 16.0 | -0.2 | 8.7 | 4.7
O=C(N=C1c2ccccc2CN1c1ccccc1)c1cccc([N+](=O)[O-])c1 | -7.7 | i | 18.6 | -0.2 | -0.2 | 0.6
Cn1c(=N)n(CC(=O)c2ccccc2)c2ccccc21 | -49.8 | i | 5.4 | x | -1.9 | 18.5
O=C(Nc1nc2ccc(F)cc2s1)c1cccs1 | -20.6 | i | 79.5* | 0.4 | 34.8 | -0.2
COc1cccc(C2C(C(=O)c3cc4ccccc4o3)=C(O)C(=O)N2c2cc(C)on2)c1OC (stereo not drawn) | -6.6 | x | 6.1 | -0.1 | 5.2 | x
CC(=O)NCCC(=O)N1CCCC(N2CCN(c3cccc(Cl)c3)CC2)C1 (stereo not drawn) | x | x | 4.4 | x | 1.2 | x
COc1ccc(N(C)S(=O)(=O)c2cccc(C(=O)NCC(c3cccs3)N(C)C)c2)cc1 (stereo not drawn) | x | x | 27.7 | x | 2.9 | x
O=[N+]([O-])c1ccc(CSc2nnc(SCc3ccc(Cl)cc3)s2)cc1 | -9.4 | i | 55.7* | -0.1 | 27.3 | -5.7
Oc1ccc(N=Nc2ccccc2C(F)(F)F)c2cccnc12 | x | x | -71.8 | x | -65.8* | x
COc1ccccc1-c1nnc(Nc2nc3c(OC)cccc3s2)o1 | 39.4* | i | 213.5* | 0.1 | 124.8 | 2.9
CCOC(=O)Cn1c(CCC(=O)O)ccc1-c1ccc(F)cc1 | -15.0 | i | -81.5 | -0.1 | -77.2* | 8.0
OCc1ccc(O)c2ncccc12 | -19.1 | i | -58.2 | -0.2 | -53.7* | 1.0
SMILES | MDM2 E3 inh | HSV replic up | HSF1 activator | Hsp70 act | HSF1 inhib | Rad51 HR inh
Nc1ccc2nc(SCc3ccc([N+](=O)[O-])cc3)sc2c1 | -6.3 | x | 98.4* | 0.0 | 57.1 | x
O=C(c1cc(-c2ccc(Cl)cc2)n[nH]1)N1CCN(C(=O)c2ccco2)CC1 | x | x | 9.4 | x | -4.7 | x
Cc1ccc(-n2nnnc2C(=Cc2ccc(N(C)C)cc2)c2nnnn2-c2ccc(C)cc2)cc1 | -9.2 | x | 20.0 | -0.3 | 17.7 | x
Cc1cc(C)cc(CN2C(=O)NC3(CCCCCC3)C2=O)c1 | x | x | -1.4 | x | -7.1 | x
Cc1ccc(C(=O)Nc2ncc(C)s2)s1 | x | x | 69.8* | x | 29.7 | x
O=C1C(Cl)=C(N2CCN(c3ccccc3[N+](=O)[O-])CC2)C(=O)c2ccccc21 | 5.9 | i | 124.5* | -0.1 | 86.6 | -31.7
Cc1cccc(-n2ncc3c2CCCC3NC(=O)CCCN2CCCCC2=O)c1C (stereo not drawn) | x | x | -13.0 | x | -13.3 | x
O=C(N/N=C/c1ccccc1Cl)c1cccc(F)c1 | -5.0 | i | 72.6* | 0.2 | 41.6 | -2.5
CC(C)NC(=O)CN(C(=O)CCC(=O)Nc1nccs1)c1ccc2c(c1)OCO2 | x | x | 65.7* | x | 21.5 | x
COc1ccc(/C(N)=N/OC(=O)CSc2ccc(C)cc2)cc1OC | -10.1 | i | 56.6* | 0.0 | 23.7 | -4.4
CC1C(=O)NN=C1C(=O)N/N=C\C(Br)=C\c1ccccc1 (stereo not drawn) | -32.6 | i | 213.4* | -0.3 | 153.2 | 0.8
Cc1nc2sc3c(NCc4ccco4)ncnc3c2c2c1COC(C)(C)C2 | -8.8 | i | -91.6 | -0.5 | -89.3* | -8.1
CN1CCN(C(=O)CN2C(=O)COc3ccc(S(=O)(=O)N4CCOCC4)cc32)CC1 | x | x | -11.6 | x | -6.2 | x
Fc1ccccc1N1CCN(c2cnc3ccccc3n2)CC1 | -52.5 | i | 62.4* | -0.2 | 35.9 | -4.5
COc1ccc2cc3c(N)nn(C(=O)c4ccccc4Cl)c3nc2c1 | -37.0 | i | -62.5 | x | -51.0* | -5.2
C=CCNC(=S)N1CCC(C(=O)c2ccc(Cl)cc2)CC1 | x | x | -2.7 | x | -4.0 | x
Cn1cc([N+](=O)[O-])c(C(=O)Nc2cc(Oc3cccnc3)cc([N+](=O)[O-])c2)n1 | -2.0 | i | 141.6* | -0.5 | 113.6 | -3.1
O=C(N/N=C/C(Br)=C/c1ccccc1)c1cccs1 | -3.4 | i | 130.3* | 0.8 | 107.8 | 2.1
Cc1ccc(-n2c(C)cc(C=C3C(=O)CC(C)(C)CC3=O)c2C)cc1 | 57.4* | i | -27.9 | 0.6 | -12.1 | -2.3
O=C(Nc1ccccc1)c1ccc(OC(=O)c2ccccc2)cc1 | x | x | -3.0 | x | -2.1 | x
COc1cc(NC(=O)c2c(OC)cccc2OC)ccc1NC(=O)c1cc2ccccc2o1 | x | x | 52.1* | x | 34.8 | x
Cc1ccc(OCC(=O)Nc2ccccc2F)cc1 | x | x | 56.0* | x | 9.5 | x
OCC1(Cc2ccccc2F)CCCN(CC2CCCCC2)C1 (stereo not drawn) | x | x | 2.9 | x | 4.2 | x
COc1ccc2cc3c(N)nn(C(=O)c4ccc(F)cc4)c3nc2c1 | -17.1 | i | -33.8 | x | -23.4 | 1.4
Cc1ccc(NC(=O)C(=Cc2ccc(C(=O)O)cc2)C(=O)Nc2ccc(C)cc2C)c(C)c1 | -7.5 | i | 555.3* | x | 469.8 | 2.8
Cc1cc(Sc2ncnc(N)c2[N+](=O)[O-])ncn1 | -13.3 | i | 64.9* | -0.4 | 50.7 | 1.9
COc1ccc(Nc2ncnc3c2c(C)c(C)n3CCCN(C)C)cc1 | x | x | -52.3 | x | -54.5* | x
